ChEMBL document CHEMBL1146601, “Antileishmanial ring-substituted ether phospholipids” (J Med Chem, 2003)

Tests used:
Leishmania donovani = assay: In vitro anti-leishmanial activity against promastigote cultures of Leishmania donovani MON 703; assay type: functional, organism-based
Summary of the method: (§1)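 Promastigotes (L. donovani MHOM/IN/80/DD8/LEM 703; L. infantum MHOM/TN/80/IPT1/LEM 235) grown in RPMI 1640 with 10% FCS, L-glutamine and antibiotics at 26 °C. Seeded at 5 × 10^5 cells/mL with 3-fold medium dilutions of a 9.625 mM DMSO solution, 72 h at 26 °C. MTT added for 3 h; SDS/2-propanol stop; A550 (ref 620 nm). IC50 by Hills method.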

Leishmania infantum = assay: In vitro anti-leishmanial activity against promastigote cultures of Leishmania infantum MON 235; assay type: functional, organism-based; summary of the method: as §1

C[N+](C)(C)CCOP(=O)([O-])OCCCCCCCCCCCC1C2CC3CC(C2)CC1C3 (centres undefined)
IC50 (Leishmania donovani): 2.88 µM
IC50 (Leishmania infantum): 5.97 µM

C[N+]1(CCOP(=O)([O-])OCCOc2ccc3ccccc3c2)CCCCC1
IC50 (Leishmania donovani): > 100 µM
IC50 (Leishmania infantum): > 100 µM

C[N+]1(CCOP(=O)([O-])OCCOc2ccccc2)CCOCC1
IC50 (Leishmania donovani): > 100 µM
IC50 (Leishmania infantum): > 100 µM

C[N+]1(CCOP(=O)([O-])OCCCCCCOc2ccccc2)CCOCC1
IC50 (Leishmania donovani): > 100 µM
IC50 (Leishmania infantum): > 100 µM

C[N+]1(CCOP(=O)([O-])Oc2ccc(C34CC5CC(CC(C5)C3)C4)cc2)CCOCC1
IC50 (Leishmania donovani): > 100 µM
IC50 (Leishmania infantum): > 100 µM

C[N+](C)(C)CCOP(=O)([O-])OCCCCCC1C2CC3CC(C2)CC1C3 (centres undefined)
IC50 (Leishmania donovani): 4.02 µM
IC50 (Leishmania infantum): > 100 µM

C[N+](C)(C)CCOP(=O)([O-])OCCOc1ccc2ccccc2c1
IC50 (Leishmania donovani): > 100 µM
IC50 (Leishmania infantum): > 100 µM

C[N+](C)(C)CCOP(=O)([O-])OCCCCCCOc1ccccc1
IC50 (Leishmania donovani): > 100 µM
IC50 (Leishmania infantum): > 100 µM

CCCCCCCCCCCCCCC1CCC(OCCOP(=O)([O-])OCC[N+](C)(C)C)CC1 (centres undefined)
IC50 (Leishmania donovani): 23.7 µM
IC50 (Leishmania infantum): 23.3 µM

C[N+](C)(C)CCOP(=O)([O-])OCCOc1ccccc1
IC50 (Leishmania donovani): > 100 µM
IC50 (Leishmania infantum): > 100 µM

C[N+](C)(C)CCOP(=O)([O-])OCC12CC3CC(CC(C3)C1)C2
IC50 (Leishmania donovani): > 100 µM
IC50 (Leishmania infantum): > 100 µM

CCCCCCCCCCCCCCCCOP(=O)([O-])OCC[N+](C)(C)C [MILTEFOSINE]
IC50 (Leishmania donovani): 23.7 µM
IC50 (Leishmania infantum): 22.6 µM
